The experiment has as its target Adenosine receptor A2a (Homo sapiens, UniProt P29274). Briefly: Displacement of [3H]ZM241385 from human AA2AR expressed in HEK293T cells after 2 hrs by liquid scintillation counter. The method, boiled down:
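Membranes of HEK293T cells stably expressing AA2AR (40 µg protein) incubated with 1.7 nM (final) [3H]ZM241385 in 50 mM Tris·HCl pH 7.4, 2 h at 25 °C with shaking. Nonspecific binding defined with 100 µM CGS21680. Filtered over GF/B, washed three times with ice-cold buffer. Compounds giving ≥50% inhibition at 10 µM went to concentration-response curves. pKi values, n=3 in duplicate.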
Background: Displacement assays read how much labelled ligand stays bound in the presence of the test substance.

The values below come from BindingDB's records for doi:10.1021/jm300280e (Radboud University Nijmegen Medical Centre, 2012).

Sequence of Adenosine receptor A2a (P29274 whole entry): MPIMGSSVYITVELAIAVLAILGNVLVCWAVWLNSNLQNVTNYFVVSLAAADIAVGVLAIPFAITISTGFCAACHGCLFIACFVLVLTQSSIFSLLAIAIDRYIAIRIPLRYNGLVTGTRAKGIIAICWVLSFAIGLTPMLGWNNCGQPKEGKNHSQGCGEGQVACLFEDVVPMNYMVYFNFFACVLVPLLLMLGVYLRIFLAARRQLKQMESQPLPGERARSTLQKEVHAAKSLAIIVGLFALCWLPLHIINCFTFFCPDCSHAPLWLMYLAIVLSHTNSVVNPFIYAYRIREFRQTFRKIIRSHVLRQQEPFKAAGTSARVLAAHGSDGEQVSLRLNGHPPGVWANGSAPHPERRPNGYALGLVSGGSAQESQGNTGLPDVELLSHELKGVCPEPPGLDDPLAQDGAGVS

Compound `COc1cc(CN=Nc2ncnc3sc4c(c23)CCCC4)ccc1O` had a Ki of 5.01 µM.

As to `N#CC(N=Nc1ccc(S(N)(=O)=O)cc1)c1nc2ccccc2[nH]1` (configuration not stated), the affinity corresponds to a Ki of 5.01 µM.

What is called Ki is a measure of affinity in units of concentration, obtained from inhibition or displacement. Higher therefore signals weaker binding.
